Data reported in PubChem BioAssay AID1442 (PCMD, 2008).
Active and inactive are the calls of the source.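 The calls were made as follows: active = maximum enhancement above 22% with a fitted EC50 greater than zero; inactive = the rest.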

system: not listed separately; assay: mutant MDM2 reporter signal enhancers, dose response, cell-based, luciferase luminescence (AID 1442); conditions: mutant MDM2 reporter cells, luciferase luminescence enhancement, 2 h; active compounds read high
Method in brief: (§1)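 System: MDM2-luciferase fusion reporter cells; Incubation: 2 h compound exposure, 37 °C; Detection: luciferase luminescence of the fusion reporter; Measure: percent signal enhancement over untreated cells, blank-corrected, four-parameter logistic fit; Control set: cells without compound as reference, wells for blank correction.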

Structure (SMILES)	maximum enhancement
CCN(CC)c1ccc(/C=C2/C(=O)c3ccc(C(=O)O)cc3C2=O)cc1	15.6% (inactive)
O=C1C(Cl)=C(N2CCCCC2)C(=O)C(Cl)=C1c1cnc(N2CCCCC2)s1	16.3% (inactive)
COc1ccccc1-c1cc(SC)c(C#N)c(=O)o1	18% (inactive)
Cc1ccc(C=C2C(Cl)=C(Cl)C(Cl)=C2Cl)cc1	10.2% (inactive)

system: mutant MDM2 reporter cells, luciferase luminescence enhancement, 2 h; assay: as above; conditions: not given
Method in brief: as §1

Structure (SMILES)	EC50
COc1ccc(CS(=O)/C(Cl)=C(/Cl)C(=O)Nc2ccc(OC)nc2)cc1 (configuration not stated)	3.41 µM
C=CS(=O)(=O)c1ccc(Oc2ccc(S(=O)(=O)C=C)cc2)cc1	1.5 µM
CC1=NN(c2cccc(C(=O)O)c2)C(=O)/C1=C\C=C/c1ccccc1	92.9 µM
Cc1ccc2c(c1)c1ccc3c(c1n2C)C(=O)C=CC3=O	1.83 µM
CN(C)C(=S)SSC(=S)N(C)C	0.08 µM
C=C1C(=O)O[C@@H]2C[C@@H](C)[C@@H]3C=CC(=O)[C@@]3(C)[C@@H](O)[C@H]12	1.11 µM
COc1cc(/C=C2\COC/C(=C\c3cc(OC)c(OC)c(OC)c3)C2=O)cc(OC)c1OC	648 µM
CC(C)c1ccc(OCc2cccc(C(=O)N/N=C/c3cccnc3)c2)cc1	200 µM (inactive)
COC(=O)CSC1=C(C#N)C(=O)NC(c2ccccc2)S1 (configuration not stated)	4.1 µM
CC(NC(=O)Cn1ncc(Cl)c(Cl)c1=O)C12CC3CC(CC(C3)C1)C2 (configuration not stated)	41.6 µM
CCN(CC)c1ccc(/C=C2\C(=O)c3ccc(C(=O)O)cc3C2=O)cc1	216 µM (inactive)
CCSc1nc2ccccc2n1C(=O)/C=C/c1ccc(OC)c(OC)c1	1.13 µM
CCSc1nc2ccccc2n1C(=O)/C=C\c1ccc(OC)c(OC)c1	1630 µM
CC(C)CC(=O)/C=C/n1c(=S)oc2ccccc21	4.79 µM
Cc1cc(C)nc(S/C=C/C(=O)c2ccc(F)cc2)n1	2.67 µM
O=C(Cn1ncc(Cl)c(Cl)c1=O)NCC1CCCCC1	2.08 µM
O=C(/C=C/c1cccc([N+](=O)[O-])c1)n1cnc2ccccc21	1.72 µM

Structure (SMILES)	EC50
CN(C)c1nc(=NCc2ccco2)ss1	0.1 µM
CCOC(=O)N1C/C(=C\c2ccccc2)C(=O)/C(=C/c2ccccc2)C1	1.94 µM
Cc1cc(C)nc(S/C=C/C(=O)c2ccccc2)n1	0.79 µM
Nc1cccc2c1C(=O)N(C(=O)/C=C/c1cccc(Br)c1)C2=O	16.5 µM
CCOC(=O)/C=C/C(=O)Nc1ccccc1-c1ccccc1NC(=O)/C=C/C(=O)OCC	1320 µM
COCCNC(=O)/C(C#N)=C/c1cccc(/C=C(\C#N)C(=O)NCCOC)c1	0.73 µM
CN(C(=O)c1cccc(COc2ccc(Cl)cc2Cl)c1)c1ccccc1	15.6 µM (inactive)
CCOC(=O)C1=C(c2ccccc2)O/C(=C(/C#N)C(F)(F)F)S1	40.8 µM
COc1ccc(NC(=O)/C(Cl)=C(/Cl)S(=O)Cc2ccc(Cl)cc2)cn1 (configuration not stated)	0.46 µM
COc1cccc(OC)c1C(=O)NNC(=O)c1cccc(COc2ccc3c(c2)CCC3)c1	562 µM (inactive)
CCN1C/C(=C/c2ccc(OC)c(O)c2)C(=O)/C(=C/c2ccc(OC)c(O)c2)C1	888 µM
CC(C)c1ccc2c(c1)C1(NN=C(c3ccccc3)S1)C(=O)N2 (configuration not stated)	1.42 µM
O=C(/C=C/c1cccnc1)/C=C/c1cccnc1	0.58 µM
C=CCSc1nc2ccccc2n1C(=O)/C=C/c1cc(OC)c(OC)c(OC)c1	1.16 µM
Cc1cccc2c1c1ccc3c(c1n2C)C(=O)C=CC3=O	1.43 µM
COc1ccc(NC(=O)/C(Cl)=C(/Cl)S(=O)Cc2ccc(C)cc2)cn1 (configuration not stated)	0.84 µM
